Screening data (PubChem)
Only some compounds are listed: those with a hit (about 3.3% of all), similar ones and a draw of the others.
PMI act hi M6P – PMI (human) activation, high substrate | coupled PMI enzyme assay, resazurin fluorescence, 20 min; hits give high values; 1 = untreated enzyme, 0 = substrate-free blank | activation factor at 20 µM | hit rate 0.34% among 190,000 | AID 1216;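 active means activation factor of 2 or more at 20 µM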
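assay system = human phosphomannose isomerase with PGI, G6PDH, diaphorase coupling enzymes | quantity = 15 ng/mL PMI | incubation = enzyme reaction with compound 20 min at room temperature | medium = HEPES pH 7.4 buffer with MgCl2 and Tween-20 | compound dosing = one concentration, 20 µM, in 1% DMSO | measured by = Diaphorase-driven resazurin-to-resorufin fluorescence, excitation 544, emission 590 nm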
ABCB1 inh – human ABCB1 inhibition, ABCG2 as counter-screen; P08183; CCRF-Adr cells, JC-1 efflux, flow cytometry; inhibition, % at 6.6 µM; hit rate 0.067% among 190,000; in the data active means inhibition above about 40%;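 further: 0% = vehicle and 100% = reference inhibitor; higher value means more JC-1 retained so stronger ABCB1 efflux block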
ABCG2 inh – blocks JC-1 efflux by human ABCG2 transporter. Q9UNQ0. IgMXP3 cells, flow cytometry. inhibition, % at 6.6 µM. hit rate 0.1% among 190,000. AID 1325;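 active means inhibition above 80%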;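 further: 0% = DMSO and 100% = nicardipine control wells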
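Test system: IgMXP3 (ABCG2) plus far-red-tagged CCRF-Adr (ABCB1) cells. Reagent: JC-1 dye as substrate. Timing: 10 min exposure at 25 °C with rotation, no wash. Measured by: flow cytometric JC-1 green MFI at 530 nm. Read-out: percent efflux inhibition, scaled nicardipine 100% to DMSO 0%. Control set: nicardipine and DMSO wells.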
PMI activator – phosphomannose isomerase (human) activation; P34949; purified human PMI, coupled resazurin fluorescence, 20 min; hits give high values; 1 = vehicle control, 0 substrate-free wells; activation factor at 20 µM; hit rate 0.005% among 190,000; AID 1214;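 active means activation factor of 2 or more at 20 µM, relative to plate controls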
ROMK mod – modulates human ROMK potassium channel activity; P48048; Tet-inducible ROMK, thallium flux fluorescence; actives lie on both sides; B-score at 10 µM; hit rate 2% among 130,000;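 active means signal ratio slope over the read window, or its plate-corrected B-score, at least 3 SD from the plate mean, either direction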;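 further: B-score of the F/F0 ratio slope over 7 to 12 s after thallium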
Target sequence (P48048 whole entry, looked up): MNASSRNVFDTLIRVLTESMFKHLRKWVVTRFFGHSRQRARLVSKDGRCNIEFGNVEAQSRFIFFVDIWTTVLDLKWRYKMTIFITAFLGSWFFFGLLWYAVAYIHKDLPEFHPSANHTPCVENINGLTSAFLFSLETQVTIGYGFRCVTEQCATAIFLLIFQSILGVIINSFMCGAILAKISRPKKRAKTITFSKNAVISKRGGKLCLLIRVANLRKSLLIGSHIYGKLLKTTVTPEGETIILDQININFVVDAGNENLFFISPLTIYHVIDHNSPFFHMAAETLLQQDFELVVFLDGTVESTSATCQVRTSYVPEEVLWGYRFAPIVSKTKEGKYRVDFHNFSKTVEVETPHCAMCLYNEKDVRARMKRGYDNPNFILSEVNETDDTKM
Cl transport mod – KCC2 (human) Cl- transport modulation. hit rate 2.2% among 190,000. B-score of Tl+ flux slope (higher = more flux/activation; lower = inhibition) at 10 µM. Q9H2X9. KCC2 cells, thallium flux FluoZin-2 fluorescence;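 active means thallium flux slope and its plate-corrected score both differing from the plate sample mean at a set confidence after two filtering rounds, in either direction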;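 further: slope of fluorescence scaled to starting intensity during 10 to 20 s after thallium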
ROMK hit retest – human ROMK channel modulation, retest confirmation; ROMK thallium flux, fluorescence ratio; hits give low values; hit rate 54% among 3,000; shares compounds with ROMK mod; normalized thallium flux (F/F0 slope) at 10 µM;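 active means Flux at 10 µM at least 3 SD below or above vehicle control mean in one or both replicates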
Active calls of the source: *; ? = inconclusive; nt = not tested or not shown.

SMILES	PMI act hi M6P	ABCB1 inh	ABCG2 inh	PMI activator	ROMK mod	Cl transport mod	ROMK hit retest
CC(C)CCNC(=O)C(c1ccc(O)cc1)N(Cc1cccs1)C(=O)C1COc2ccccc2O1 (configuration not stated)	0.9	4	10	0.8	-2.8*	-0.99	0.061*
Cn1c(=O)c([N+](=O)[O-])c(-n2ccnc2)c2ccccc21	0.9	0	2	1	-8.3*	-1.1	0.048*
Cc1ccc2cc(CN(Cc3ccccc3)Cc3nnnn3C3CCCC3)c(=O)[nH]c2c1	0.9	2	3	0.9	-3*	nt	0.061*
O=C(N[C@@H](Cc1ccccc1)C(=O)O)c1ccncc1	1.2	1	1	1.1	nt	nt	nt
Cc1noc(NS(=O)(=O)c2ccc(N/C=C\C(=O)c3ccc(Br)cc3)cc2)c1C	1.2	-1	-1	1.1	6*	-1.1	0.099*
O=S(=O)(Nc1ccc2c(c1)nc1n2CCN(Cc2ccccc2)C1)c1ccccc1	1.9	3	19	1.5	-2.2	nt	nt
COc1ccccc1-c1nn2c(-c3ccco3)nnc2s1	0.9	0	0	1.1	-1.3	-2.8	0.057*
CCN1CCc2c(C#N)c(N3CCCCC3)nc(NCc3ccccc3)c2C1	0.7	1	2	0.7	-2.6*	0.66	0.066*
O=C(O)c1ccccc1C1=Nc2ccc(O)cc2Oc2cc(O)ccc21	0.8	0	1	1.2	nt	0.0091	0.054*
CCOC(=O)c1cc(C(=O)OCC)c2cccc(C)n2c1=O	1	1	31	0.9	0.54	-0.75	nt
C/C(N)=C(/C#N)C(=O)COC(=O)c1cc(-c2ccc(Br)cc2)nc2ccccc12	0.9	0	1	0.8	nt	-0.45	nt
Cc1ccc(S(=O)(=O)Nc2ccccc2-c2ccccc2NS(=O)(=O)c2ccc(C)cc2)cc1	0.9	0	0	0.8	nt	nt	nt
CC(C)CC(NC(=O)c1ccccc1)C(=O)N/N=C/c1ccco1 (configuration not stated)	1	-3	-4	1.1	0.96	0.005	0.086
COc1ccc(C2C(C#N)=C(N)OC(C(C)(C)C)=C2C#N)cc1OC (configuration not stated)	0.7	1	1	0.9	-2.3*	nt	0.068*
O=C(NC(=S)NC(=O)c1ccccc1F)c1ccccc1F	1.3	1	3	1	0.15	2.7	nt
CCOc1ccc2ncc(S(=O)(=O)c3ccc(C)cc3)c(N3CCC4(CC3)OCCO4)c2c1	0.9	5	6	0.8	nt	-2.7	0.063*
COc1ccc(CNC(=O)C(c2ccco2)N(C(=O)CNS(=O)(=O)c2ccccc2)c2ccccc2C)cc1 (configuration not stated)	0.9	0	0	0.9	-5*	-0.43	0.045*
Cc1noc(NS(=O)(=O)c2ccc(N/C=C\C(=O)c3ccc4c(c3)OCO4)cc2)c1C	1	0	-1	1	nt	nt	nt
C/C(=N\NC(=O)COc1ccc(C)cc1[N+](=O)[O-])c1cccs1	1	1	8	1.1	-2.6*	-1.2	0.081
NC(=O)Nc1ccccc1C(=O)N1CCC(O)(c2ccc(Cl)cc2)CC1	1	0	3	1	-0.36	0.031	nt
CCOC(=O)c1cnc2c(cnn2C)c1NCCCn1ccnc1	1	8	48	1	-2.9*	-0.55	0.073
CCSC1=NC2(CCCCC2)Nc2sc3c(c21)CCCC3	1.9	0	-1	1.4	-0.01	0.85	nt
N#CC1=C(N)NC(=S)C(C(N)=O)C1c1ccc([N+](=O)[O-])cc1 (configuration not stated)	0.8	1	4	0.9	nt	0.34	nt
O=c1[nH]c(C(F)(F)F)nc2c1nnn2Cc1ccccc1F	1.1	1	6	1.1	3.4*	-0.46	0.077
COC(=O)c1c(C)nc(C)c2c(=O)oc3ccccc3c12	1	1	6	1	nt	-0.27	?
SMILES	PMI act hi M6P	ABCB1 inh	ABCG2 inh	PMI activator	ROMK mod	Cl transport mod	ROMK hit retest
O=[N+]([O-])c1cc(S(=O)(=O)N2CCCCCC2)ccc1F	1.1	0	22	1	nt	-0.48	0.054*
O=C(c1ccc(F)cc1)N1CCN(c2cc(N3CCCCC3)c(F)cc2[N+](=O)[O-])CC1	0.9	7	57	0.9	nt	nt	nt
CC(C)c1ccc(/C=N/Nc2cc(N3CCOCC3)nc(N3CCOCC3)n2)cc1	0.3	0	2	0.2	-0.24	-1.6	nt
CCN(CC)S(=O)(=O)c1cc(NC(=O)C(=O)c2c(-c3ccccc3)cc3ccccn23)ccc1C	0.8	1	3	0.8	nt	-0.21	nt
CCCCn1c(SCC(=O)Nc2cc(C(F)(F)F)ccc2Cl)nnc1C(CC)N(C)C (configuration not stated)	1	6	42	1	nt	-0.16	nt
O=C(CSCC(=O)N1CCCCC1)Nc1nc(-c2ccc(Cl)s2)cs1	0.8	-2	-1	0.8	nt	1.1	?
O=c1[nH]sc2ccccc12	1.5	0	-1	1.1	-4.5*	nt	0.052*
COc1ccccc1CN1C[C@@H]2C[C@@H](C3=Cc4cc(Cl)ccc4OC3)N3CCC[C@@]23C1=O	0.8	2	4	0.8	-3.2*	-1	0.065*
CCOc1ccc2[nH]c(=O)c(CN(CCCN3CCOCC3)Cc3nnnn3Cc3ccc(OC)cc3)cc2c1	1	0	-1	1	-0.65	0.14	nt
Cc1ccc2cc(C=O)c(Cl)nc2c1	0.6	0	5	0.6	3.7*	-1.1	0.083
OC1(c2ccccc2)CCN(Cc2ccccc2)C2CCCCC21 (configuration not stated)	1.1	1	2	0.9	-4.5*	0.043	0.067*
CC(C)(C)C(=O)Cn1c(=N)n(Cc2ccccc2Cl)c2ccccc21	1.1	2	5	1	-2.3	nt	nt
CCOCCCNC(=O)/C(C#N)=C/c1cc(OC)c(O)c([N+](=O)[O-])c1	0.8	0	2	1	3*	-0.74	0.084
Cc1cc(C)cc(NS(=O)(=O)c2ccc(NC(=S)NC(=O)c3cccs3)cc2)c1	1	0	-3	0.9	-0.83	0.19	nt
CCOC(=O)N1CCN(C(=O)c2ccc(NC(=O)c3ccc(C)cc3)cc2)CC1	1	1	35	1	nt	-0.58	nt
Cc1ccc(-c2nnc(CSc3nnc(COc4ccccc4)n3-c3ccc(C)cc3)o2)cc1	0.8	0	0	0.8	-0.71	nt	nt
COc1ccc(/C=N/NC(=O)c2cccnc2)cc1CSc1nc2ccccc2s1	0.9	0	-5	0.8	nt	-0.92	0.083
O=C(Nc1cccc(F)c1)c1ccc(CSc2ccccc2)o1	0.9	1	19	0.8	-2.2	-2.7	nt
O=C(CSc1ncn[nH]1)NC12CC3CC(CC(C3)C1)C2	1.1	0	2	1	3*	0.049	0.075
COc1ccc(C(=O)Nc2ccc(C(=O)NCCc3ccc(OC)c(OC)c3)cc2)cc1	1.1	4	9	1	3.2*	0.65	0.073
